Laboratory results: ChEMBL document CHEMBL1629583, “Establishment of in vitro susceptibility testing methodologies and comparative activities of piperacillin in combination with the penem {beta}-lactamase inhibitor BLI-489” (2009)

What was measured:
Assay type in all cases: functional
[1] = tested on: Haemophilus influenzae; assay: Antimicrobial activity against beta-lactamase-negative Haemophilus influenzae clinical isolate after 18 to 22 hrs by broth microdilution method in presence of beta-lactamase inhibitor Tazobactam
Summary of the method: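 […] was used for CLSI broth microdilution with piperacillin-tazobactam. Inoculum was 10^5 CFU/ml, incubated 18 to 22 h at 35°C in ambient air. MIC was the lowest concentration with no growth visible to the unaided eye.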

[2] = tested on: Haemophilus influenzae; assay: Antimicrobial activity against beta-lactamase-negative Haemophilus influenzae clinical isolate after 18 to 22 hrs by broth microdilution method in presence of beta-lactamase inhibitor BLI-489
Summary of the method: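 Haemophilus isolates were tested in Haemophilus test medium by CLSI broth microdilution. Serial piperacillin dilutions carried BLI-489 fixed at 4 μg/ml. Inoculum was 10^5 CFU/ml, incubated 18 to 22 h at 35°C in ambient air. MIC was the lowest concentration completely inhibiting growth by eye.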

[3] = tested on: Enterococcus faecium; assay: Antimicrobial activity against Enterococcus faecium clinical isolate after 18 to 22 hrs by broth microdilution method in presence of beta-lactamase inhibitor Tazobactam
Summary of the method: (§1)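 Piperacillin-tazobactam was tested by CLSI broth microdilution in Mueller-Hinton II broth against clinical isolates. Inoculum was 10^5 CFU/ml, with 18 to 22 h incubation at 35°C in ambient air. MIC was read as the lowest concentration completely inhibiting visible growth.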

[4] = tested on: Enterococcus faecalis; assay: Antimicrobial activity against vancomycin-resistant Enterococcus faecalis clinical isolate after 18 to 22 hrs by broth microdilution method in presence of beta-lactamase inhibitor Tazobactam
Summary of the method: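 CLSI broth microdilution in Mueller-Hinton II broth. Antibiotic in serial dilution with the β-lactamase inhibitor held at a constant 4 μg/ml. Inoculum 10^5 CFU/ml. Incubated 18 to 22 h at 35°C in ambient air.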

[5] = tested on: Enterococcus avium; assay: Antimicrobial activity against Enterococcus avium clinical isolate after 18 to 22 hrs by broth microdilution method in presence of beta-lactamase inhibitor Tazobactam
Summary of the method: (§2)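 Piperacillin-tazobactam was tested on recent clinical isolates by CLSI broth microdilution in Mueller-Hinton II broth, with tazobactam at constant 4 μg/ml. Wells held 10^5 CFU/ml and were incubated 18 to 22 h at 35°C in ambient air. MIC was the lowest concentration with no growth visible to the unaided eye.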

[6] = tested on: Streptococcus pneumoniae; assay: Antimicrobial activity against penicillin-intermediate Streptococcus pneumoniae clinical isolate after 18 to 22 hrs by broth microdilution method in presence of beta-lactamase inhibitor BLI-489
Summary of the method: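 Streptococci were tested by CLSI broth microdilution in Mueller-Hinton II broth plus 5% lysed horse blood. Piperacillin was serially diluted with BLI-489 fixed at a constant 4 μg/ml. Inoculum was 10^5 CFU/ml, with 18 to 22 h at 35°C in ambient air. MIC was the lowest concentration completely inhibiting growth by eye.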

[7] = tested on: Bacteroides fragilis; assay: Antimicrobial activity against Bacteroides fragilis clinical isolate after 18 to 22 hrs by broth microdilution method in presence of beta-lactamase inhibitor BLI-489
[8] = tested on: Enterococcus durans; assay: Antimicrobial activity against Enterococcus durans clinical isolate after 18 to 22 hrs by broth microdilution method in presence of beta-lactamase inhibitor BLI-489
Summary of the method: (§3)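 CLSI broth microdilution in Mueller-Hinton II broth. Piperacillin serial dilutions were combined with BLI-489 held constant at 4 μg/ml. Inoculum was 10^5 CFU/ml. Plates were incubated 18 to 22 h at 35°C in ambient air. MIC was the lowest concentration completely inhibiting growth seen by the unaided eye. Piperacillin-tazobactam interpretive criteria were applied.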

[9] = tested on: Enterococcus hirae; assay: Antimicrobial activity against Enterococcus hirae clinical isolate after 18 to 22 hrs by broth microdilution method in presence of beta-lactamase inhibitor Tazobactam; summary of the method: as §1
[10] = tested on: Enterococcus hirae; assay: Antimicrobial activity against Enterococcus hirae clinical isolate after 18 to 22 hrs by broth microdilution method in presence of beta-lactamase inhibitor BLI-489
Summary of the method: (§4)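 CLSI broth microdilution in Mueller-Hinton II broth. Serial dilutions of piperacillin were tested with BLI-489 held at a constant 4 μg/ml. Inoculum was 10^5 CFU/ml. Plates were incubated 18 to 22 h at 35°C in ambient air. MIC was the lowest concentration giving complete growth inhibition by unaided eye.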

[11] = tested on: Streptococcus pyogenes; assay: Antimicrobial activity against Streptococcus pyogenes clinical isolate after 18 to 22 hrs by broth microdilution method in presence of beta-lactamase inhibitor Tazobactam
Summary of the method: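 Streptococcal isolates were tested with piperacillin-tazobactam by CLSI broth microdilution in Mueller-Hinton II broth supplemented with 5% lysed horse blood. Inoculum was 10^5 CFU/ml, incubated 18 to 22 h at 35°C in ambient air. Visual endpoint: lowest concentration with complete inhibition.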

[12] = tested on: Citrobacter freundii; assay: Antimicrobial activity against AmpC beta-lactamase-producing Citrobacter freundii clinical isolate after 18 to 22 hrs by broth microdilution method in presence of beta-lactamase inhibitor BLI-489; summary of the method: as §3
[13] = tested on: Enterobacter cloacae; assay: Antimicrobial activity against AmpC beta-lactamase-producing Enterobacter cloacae clinical isolate after 18 to 22 hrs by broth microdilution method in presence of beta-lactamase inhibitor BLI-489; summary of the method: as §3
[14] = tested on: Klebsiella pneumoniae; assay: Antimicrobial activity against class A extended spectrum beta-lactamase- producing Klebsiella pneumoniae clinical isolate after 18 to 22 hrs by broth microdilution method in presence of beta-lactamase inhibitor Tazobactam
Summary of the method: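 CLSI broth microdilution of piperacillin-tazobactam in Mueller-Hinton II broth with serial dilutions. Inoculum was 10^5 CFU/ml. Incubation was 18 to 22 h at 35°C in ambient air. MIC was read as the lowest concentration giving complete inhibition of growth visible to the unaided eye.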

[15] = tested on: Morganella morganii; assay: Antimicrobial activity against Morganella morganii clinical isolate after 18 to 22 hrs by broth microdilution method in presence of beta-lactamase inhibitor BLI-489; summary of the method: as §4
[16] = tested on: Proteus mirabilis; assay: Antimicrobial activity against Proteus mirabilis clinical isolate after 18 to 22 hrs by broth microdilution method in presence of beta-lactamase inhibitor Tazobactam; summary of the method: as §1
[17] = tested on: Proteus vulgaris; assay: Antimicrobial activity against Proteus vulgaris clinical isolate after 18 to 22 hrs by broth microdilution method in presence of beta-lactamase inhibitor Tazobactam; summary of the method: as §1
[18] = tested on: Acinetobacter haemolyticus; assay: Antimicrobial activity against Acinetobacter haemolyticus clinical isolate after 18 to 22 hrs by broth microdilution method in presence of beta-lactamase inhibitor Tazobactam; summary of the method: as §2
[19] = tested on: Acinetobacter lwoffii; assay: Antimicrobial activity against Acinetobacter lwoffii clinical isolate after 18 to 22 hrs by broth microdilution method in presence of beta-lactamase inhibitor Tazobactam; summary of the method: as §2

CCN1CCN(C(=O)N[C@@H](C(=O)N[C@@H]2C(=O)N3[C@@H]2SC(C)(C)[C@@H]3C(=O)O)c2ccccc2)C(=O)C1=O [PIPERACILLIN]
MIC50 [1]: 0.008 µg/mL | MIC90 [1]: 0.03 µg/mL | MIC [2]: ≤ 0.004 µg/mL | MIC50 [2]: ≤ 0.004 µg/mL | MIC90 [2]: 0.015 µg/mL | MIC50 [3]: 32 µg/mL | MIC90 [3]: > 128 µg/mL | MIC50 [4]: 2 µg/mL | MIC90 [4]: > 128 µg/mL | MIC50 [5]: 16 µg/mL | MIC90 [5]: 64 µg/mL | MIC50 [6]: 0.25 µg/mL | MIC90 [6]: 1 µg/mL | MIC50 [7]: 0.25 µg/mL | MIC90 [7]: 0.5 µg/mL | MIC50 [8]: 2 µg/mL | MIC90 [8]: 8 µg/mL | MIC50 [9]: 4 µg/mL | MIC90 [9]: 16 µg/mL | MIC50 [10]: 2 µg/mL | MIC90 [10]: 8 µg/mL | MIC50 [11]: 0.03 µg/mL | MIC90 [11]: 0.06 µg/mL | MIC50 [12]: 4 µg/mL | MIC90 [12]: 64 µg/mL | MIC50 [13]: 2 µg/mL | MIC90 [13]: 8 µg/mL | MIC50 [14]: 32 µg/mL | MIC90 [14]: > 128 µg/mL | MIC50 [15]: 0.25 µg/mL | MIC90 [15]: 1 µg/mL | MIC50 [16]: 0.25 µg/mL | MIC90 [16]: 2 µg/mL | MIC50 [17]: 0.5 µg/mL | MIC90 [17]: 2 µg/mL | MIC50 [18]: ≤ 0.12 µg/mL | MIC90 [18]: 32 µg/mL | MIC50 [19]: ≤ 0.12 µg/mL | MIC90 [19]: 32 µg/mL
